According to ChEMBL document CHEMBL3352485 (J Med Chem, 2014):
Calls of active or inactive are those of the source. The calls are words filed in the database; no cut-off is given here. Where a SMILES comes first, the peptide text is derived from it. [ ]: non-standard residue; d: D form. Arg(Me) = CNC(=N)NCCC[C@H](N)C(=O)O; d4Pal = N[C@H](Cc1ccncc1)C(=O)O; azaGly = NNC(=O)O

How the values were obtained:
KiSS-1 receptor [1] = molecular target: T1, KiSS-1 receptor (Homo sapiens, UniProt Q969F8); experiment: Agonist activity at human KISS1R transfected in CHO cells assessed as intracellular calcium flux after 24 hrs by functional FLIPR assay; type: cell-based
Procedure, shortened: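 CHO cells stably expressing human KISS1R were seeded at 15 000 cells/mL, cultured 24 h, then loaded with fluo-3 for 1 h at 37 °C in HBSS/HEPES (pH 7.4) with probenecid and FBS. Cells were washed in HBSS with 2.5 mM probenecid. Peptides came from 1 mM DMSO stocks diluted in buffer containing probenecid, 0.2% BSA and 0.1% CHAPS. Fluorescence was recorded on FLIPR for 3 min; peak counts over 0–180 s gave agonist activity.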

Rattus norvegicus [2] = experiment: Testosterone-suppressive activity in Crl:CD(SD) rat assessed as number of animal with plasma testosterone level below the limit of detection […], sc through osmotic pumps measured after 6 days by RIA; type: functional
KiSS-1 receptor [3] = molecular target: T2, KiSS-1 receptor (Rattus norvegicus, UniProt Q924U1); experiment: Agonist activity at rat KISS1R transfected in CHO cells assessed as intracellular calcium flux after 24 hrs by functional FLIPR assay; type: cell-based
KiSS-1 receptor [4] = molecular target: T1, KiSS-1 receptor; experiment: Displacement of radioligand from human KISS1R transfected in CHO cells; type: cell-based
Procedure, shortened: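 Binding used membrane fractions prepared from CHO cells expressing recombinant human KISS1R.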

Rattus norvegicus [5] = experiment: Testosterone-suppressive activity in Crl:CD(SD) rat assessed as number of animal with plasma testosterone level below the limit of detection at 0.1 nmol/hr, sc through osmotic pumps measured after 6 days by RIA; type: functional
Procedure, shortened: (§1)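 Peptide was dissolved in distilled water or 50% DMSO as 0.1–2 mM pump solutions and delivered by ALZET osmotic pumps implanted subcutaneously in the back of 9-week-old male Crl:CD(SD) rats (n = 5) under ether. Controls received distilled-water pumps. After 6 days, rats were decapitated and plasma was recovered with aprotinin/EDTA. Testosterone was measured by RIA, and the number of rats below the detection limit (0.04 ng/mL) was counted.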

[6] = Stability of the compound in aqueous solution (JP1) assessed as residual ratio at pH 1.2 up to 2 weeks by HPLC analysis relative to initial level; type: physicochemical
Procedure, shortened: (§2)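 Peptides in aqueous solution at pH 1.2 (JP1, containing 10% acetonitrile), 3, 5 or 7 were kept in the dark at 37 °C for up to 2 weeks. Peptide remaining was quantified from HPLC peak area, with detection at 230–280 nm. The residual ratio (stability index) was expressed relative to the time-0 amount, taken as 100%.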

Rattus norvegicus [7] = experiment: Testosterone-suppressive activity in Crl:CD(SD) rat assessed as number of animal with plasma testosterone level below the limit of detection at 0.5 nmol/hr, sc through osmotic pumps measured after 6 days by RIA; type: functional; procedure, shortened: as §1
KiSS-1 receptor [8] = molecular target: T2, KiSS-1 receptor; experiment: Displacement of radioligand from rat KISS1R transfected in CHO cells; type: cell-based
[9] = Stability of the compound in aqueous solution assessed as residual ratio at pH 3 up to 1 week by HPLC analysis relative to initial level; type: physicochemical; procedure, shortened: as §2
[10] = Stability of the compound in aqueous solution (JP1) assessed as residual ratio at pH 1.2 up to 1 week by HPLC analysis relative to initial level; type: physicochemical; procedure, shortened: as §2
[11] = Stability of the compound in aqueous solution assessed as residual ratio at pH 7 up to 2 weeks by HPLC analysis relative to initial level; type: physicochemical; procedure, shortened: as §2
[12] = Stability of the compound in aqueous solution assessed as residual ratio at pH 5 up to 2 weeks by HPLC analysis relative to initial level; type: physicochemical; procedure, shortened: as §2
[13] = Stability of the compound in aqueous solution assessed as residual ratio at pH 5 up to 1 week by HPLC analysis relative to initial level; type: physicochemical; procedure, shortened: as §2
[14] = Stability of the compound in aqueous solution assessed as residual ratio at pH 7 up to 1 week by HPLC analysis relative to initial level; type: physicochemical; procedure, shortened: as §2
Rattus norvegicus [15] = experiment: Testosterone-suppressive activity in Crl:CD(SD) rat assessed as number of animal with plasma testosterone level below the limit of detection at 0.3 nmol/hr, sc through osmotic pumps measured after 6 days by RIA; type: functional; procedure, shortened: as §1
[16] = Stability of the compound in aqueous solution assessed as residual ratio at pH 3 up to 2 weeks by HPLC analysis relative to initial level; type: physicochemical; procedure, shortened: as §2
[17] = Mean residence time in Sprague-Dawley rat at 1 mg/kg, sc after 24 hrs by LC-MS/MS analysis; type: ADME, organism-based; set-up: dose 1 mg/kg, route subcutaneous; settings: in vivo
Procedure, shortened: (§3)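 Single subcutaneous dose of 1 mg/kg in male Crl:CD(SD) rats, n = 3 per group. Blood was sampled from 5 min to 24 h (5, 10, 15, 30 min; 1, 2, 4, 8, 24 h). Plasma was deproteinized with formic acid/methanol and acetonitrile, and peptide levels were measured by LC-MS. Noncompartmental analysis per animal gave Cmax, Tmax, AUC0-24h, MRT and BA; values are mean ± SD (n = 3).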

[18] = Tmax in Sprague-Dawley rat at 1 mg/kg, sc after 24 hrs by LC-MS/MS analysis; type: ADME, organism-based; set-up: dose 1 mg/kg, route subcutaneous; settings: in vivo; procedure, shortened: as §3
[19] = AUC (0 to 24 hrs) in Sprague-Dawley rat at 1 mg/kg, sc after 24 hrs by LC-MS/MS analysis; type: ADME, organism-based; set-up: time < 24 hr, dose 1 mg/kg, route subcutaneous; settings: plasma; procedure, shortened: as §3
[20] = Total clearance in Sprague-Dawley rat at 1 mg/kg, iv after 24 hrs by LC-MS/MS analysis; type: ADME, organism-based; set-up: dose 1 mg/kg, route intravenous; settings: in vivo
Procedure, shortened: (§4)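 Male Crl:CD(SD) rats (3 per group) got a single intravenous dose of 1 mg/kg. Blood was drawn at 5, 10, 15 and 30 min and at 1, 2, 4, 8 and 24 h. Plasma proteins were removed with 0.2% formic acid/methanol and acetonitrile, and the supernatant was treated with 0.4% formic acid. Peptide was quantified by LC-MS. Noncompartmental parameters were derived per rat, reported as mean ± SD (n = 3).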

[21] = Mean residence time in Sprague-Dawley rat at 1 mg/kg, iv after 24 hrs by LC-MS/MS analysis; type: ADME, organism-based; set-up: dose 1 mg/kg, route intravenous; settings: in vivo; procedure, shortened: as §4
[22] = C5min in Sprague-Dawley rat at 1 mg/kg, iv after 5 mins by LC-MS/MS analysis; settings: in vivo, read-out: Cmin
[23] = Cmax in Sprague-Dawley rat at 1 mg/kg, sc after 24 hrs by LC-MS/MS analysis; type: ADME, organism-based; set-up: dose 1 mg/kg, route subcutaneous; settings: in vivo; procedure, shortened: as §3
Rattus norvegicus [24] = experiment: Testosterone-suppressive activity in Crl:CD(SD) rat assessed as number of animal with plasma testosterone level below the limit of detection at 2 nmol/hr, sc through osmotic pumps measured after 6 days by RIA; type: functional; procedure, shortened: as §1
[25] = AUC (0 to 24 hrs) in Sprague-Dawley rat at 1 mg/kg, iv after 24 hrs by LC-MS/MS analysis; type: ADME, organism-based; set-up: time < 24 hr, dose 1 mg/kg, route intravenous; settings: plasma; procedure, shortened: as §4
[26] = Volume of distribution at steady state in Sprague-Dawley rat at 1 mg/kg, iv after 24 hrs by LC-MS/MS analysis; type: ADME, organism-based; set-up: dose 1 mg/kg, route intravenous; settings: in vivo, read-out: Vdss; procedure, shortened: as §4
[27] = Bioavailability in Sprague-Dawley rat at 1 mg/kg, sc after 24 hrs by LC-MS/MS analysis; type: ADME, organism-based; settings: in vivo; procedure, shortened: as §3
Rattus norvegicus [28] = experiment: Testosterone-suppressive activity in Crl:CD(SD) rat assessed as number of animal with plasma testosterone level below the limit of detection at 0.05 mol/hr, sc through osmotic pumps measured after 6 days by RIA; type: functional
Rattus norvegicus [29] = experiment: Testosterone-suppressive activity in Crl:CD(SD) rat assessed as plasma testosterone level below the limit of detection at 10 to 100 pmol/hr, sc continuous administration through osmotic pumps measured up to 1 week by RIA; type: functional, organism-based
Procedure, shortened: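 Peptide in 50% DMSO was diluted in distilled water to 10, 30 or 100 μM pump solutions, giving 10–100 pmol/h by subcutaneous ALZET osmotic pump in male Crl:CD(SD) rats (n = 5). Vehicle served as control. Plasma testosterone was measured by RIA after 1 or 4 weeks, with values below 0.04 ng/mL set to 0.04. Results are mean ± SD of five rats, tested by one-tailed Shirley–Williams test versus vehicle.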

T1 sequence (Q969F8 whole entry): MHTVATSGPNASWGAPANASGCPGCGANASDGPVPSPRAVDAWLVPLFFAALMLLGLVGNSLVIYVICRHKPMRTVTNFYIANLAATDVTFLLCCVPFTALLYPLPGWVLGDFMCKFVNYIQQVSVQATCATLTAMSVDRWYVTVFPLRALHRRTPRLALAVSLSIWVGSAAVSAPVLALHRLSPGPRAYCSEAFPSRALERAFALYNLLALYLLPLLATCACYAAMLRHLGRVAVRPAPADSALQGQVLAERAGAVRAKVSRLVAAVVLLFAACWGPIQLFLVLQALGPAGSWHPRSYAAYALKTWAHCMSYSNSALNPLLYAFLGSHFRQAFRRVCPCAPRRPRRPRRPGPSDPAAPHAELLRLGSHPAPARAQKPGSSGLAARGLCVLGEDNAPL
T2 sequence (Q924U1 whole entry): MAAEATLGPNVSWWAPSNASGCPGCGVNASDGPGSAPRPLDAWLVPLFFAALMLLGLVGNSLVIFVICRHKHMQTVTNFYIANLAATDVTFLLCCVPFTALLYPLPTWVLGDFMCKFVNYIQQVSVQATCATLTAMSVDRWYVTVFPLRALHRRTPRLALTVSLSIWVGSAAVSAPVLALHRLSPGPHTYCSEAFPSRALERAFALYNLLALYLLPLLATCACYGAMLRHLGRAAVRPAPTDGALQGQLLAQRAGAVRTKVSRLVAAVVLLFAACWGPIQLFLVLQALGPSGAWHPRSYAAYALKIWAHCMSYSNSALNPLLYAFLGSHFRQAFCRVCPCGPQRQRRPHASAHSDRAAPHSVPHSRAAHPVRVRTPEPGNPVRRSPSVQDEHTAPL

Row | Compound | EC50 (KiSS-1 receptor [1]) [pM] | EC50 (KiSS-1 receptor [3]) [pM] | Ki (KiSS-1 receptor [4]) [pM] | Activity (Rattus norvegicus [5]) | remaining at 336 h [6] [%] | Activity (Rattus norvegicus [7]) [%] | Ki (KiSS-1 receptor [8]) [pM] | remaining at 168 h [9] [%] | remaining at 168 h [10] [%] | remaining at 336 h [11] [%] | remaining at 336 h [12] [%] | remaining at 168 h [13] [%] | remaining at 168 h [14] [%] | Activity (Rattus norvegicus [15]) [%] | remaining at 336 h [16] [%] | MRT [17] [min] | Tmax [18] [min] | AUC(0-t) at 24 h [19] [ng·h/mL] | clearance [20] [mL/min/kg] | MRT [21] [min] | further results
1 | CNC(=N)NCCC[C@H](NC(=O)[C@H](CC(C)C)NC(=O)NNC(=O)[C@H](Cc1ccccc1)NC(=O)[C@@H](NC(=O)[C@H](CC(N)=O)NC(=O)[C@@H](Cc1c[nH]c2ccccc12)NC(=O)CCc1ccc(O)cc1)[C@@H](C)O)C(=O)N[C@@H](Cc1c[nH]c2ccccc12)C(N)=O | 300 | 1100 | 39 | 100% | – | – | – | – | – | – | – | – | – | – | – | – | – | – | – | – | Activity (Rattus norvegicus [2]): 0 animals
2 | CNC(=N)NCCC[C@H](NC(=O)[C@H](CC(C)C)NC(=O)NNC(=O)[C@H](Cc1ccccc1)NC(=O)[C@H](CO)NC(=O)[C@H](CC(N)=O)NC(=O)[C@@H](Cc1c[nH]c2ccccc12)NC(=O)[C@H](N)Cc1ccc(O)cc1)C(=O)N[C@@H](Cc1c[nH]c2ccccc12)C(N)=O | 510 | 2300 | 37 | 0 rats (n = 5) | 33.4 | 80 | 77 | 98.2 | 60.8 | 28 | 90.8 | 96 | 56.5 | 40 | 97.1 | – | – | – | – | – | –
3 | CNC(=N)NCCC[C@H](NC(=O)[C@H](CC(C)C)NC(=O)NNC(=O)[C@H](Cc1ccccc1)NC(=O)[C@H](CO)NC(=O)[C@H](CC(N)=O)NC(=O)[C@@H](Cc1ccncc1)NC(=O)[C@H](N)Cc1ccc(O)cc1)C(=O)N[C@@H](Cc1ccccc1)C(N)=O [KISS1-305] (H-[dY][d4Pal]NSF[azaGly]L[Arg(Me)]F-NH2) | 2600 | 10000 | 110 | 0 rats (n = 5) | 32.8 | 60 | 140 | 99.4 | 60.3 | 28 | 91.2 | 94.8 | 54.9 | 0 | 100 | 36.6 | 8.4 | 96 | 69.9 | 22.8 | concentration at 5 min [22]: 969 ng/mL; Cmax [23]: 145 ng/mL; Activity (Rattus norvegicus [24]): 100%; AUC(0-t) at 24 h [25]: 239 ng·h/mL; Vd [26]: 1.58 L/kg
4 | CNC(=N)NCCC[C@H](NC(=O)[C@H](CC(C)C)NC(=O)NNC(=O)[C@H](Cc1ccccc1)NC(=O)[C@@H](NC(=O)[C@H](CC(N)=O)NC(=O)[C@@H](Cc1c[nH]c2ccccc12)NC(=O)[C@H](N)Cc1ccc(O)cc1)[C@@H](C)O)C(=O)N[C@@H](Cc1c[nH]c2ccccc12)C(N)=O | 1000 | 4100 | 36 | 0 rats (n = 5) | 39.1 | 60 | – | 98.7 | 64.9 | 72.8 | 96.5 | 98.8 | 84.9 | 60 | 98.2 | 52.8 | 11.4 | 46 | 33.3 | 43.8 | bioavailability [27]: 9.2%; concentration at 5 min [22]: 1440 ng/mL; Cmax [23]: 47 ng/mL; Activity (Rattus norvegicus [24]): 100%; AUC(0-t) at 24 h [25]: 503 ng·h/mL; Vd [26]: 1.46 L/kg
5 | CNC(=N)NCCC[C@H](NC(=O)[C@H](CC(C)C)NC(=O)NNC(=O)[C@H](Cc1ccccc1)NC(=O)[C@@H](NC(=O)[C@H](CC(N)=O)NC(=O)[C@@H](Cc1ccncc1)NC(=O)[C@@H](Cc1ccc(O)cc1)NC(C)=O)[C@@H](C)O)C(=O)N[C@@H](Cc1c[nH]c2ccccc12)C(N)=O | 750 | 4100 | 89 | – | 33 | – | 170 | 98.7 | 58.3 | 69.8 | 97 | 98.5 | 82.6 | – | 96.8 | 64.2 | 25.2 | 152 | 13.2 | 41.4 | bioavailability [27]: 12.1%; Activity (Rattus norvegicus [28]): 5%; inhibition (Rattus norvegicus [29]): Active; concentration at 5 min [22]: 2070 ng/mL; Activity (Rattus norvegicus [2]): 2 animals; Cmax [23]: 90 ng/mL; AUC(0-t) at 24 h [25]: 1260 ng·h/mL; Vd [26]: 0.547 L/kg
